# Measured values reported in ChEMBL document CHEMBL4627411, “Novel Piperidinyl-Azetidines as Potent and Selective CCR4 Antagonists Elicit Antitumor Response as a Single Agent and in Combination with Checkpoint Inhibitors” (J Med Chem, 2020).
# Active and inactive are the calls of the source. The calls are words filed in the database; no cut-off is given here.
# Key:
# [1] = AUC (0 to last) in mouse at 2 mg/kg, po; assay type: ADME, organism-based; design: dose 2 mg/kg, time 0 - last, route oral; conditions: in vivo
# Cytochrome P450 = assay: Induction of CYP450 (unknown origin); assay type: ADME, protein assay; conditions: human
# [2] = target: C-C chemokine receptor type 2 (Homo sapiens) (UniProt P41597); assay: Antagonist activity at human Gi/G0-coupled […]-induced beta arrestin2 recruitment at 500 nM preincubated for 30 mins […] and measured after 90 to 180 mins by pathhunter assay
# [3] = Oral bioavailability in cynomolgus monkey at 2 mg/kg; assay type: ADME, organism-based, Macaca fascicularis; conditions: in vivo
# [4] = target: C-X-C chemokine receptor type 6 (Homo sapiens) (UniProt O00574); assay: Antagonist activity at human Gi/G0-coupled CXCR6 assessed as inhibition of CXCL16-induced beta arrestin2 recruitment at 500 nM preincubated for 30 mins followed by CXCL16 stimulation and measured after 90 to 180 mins by pathhunter assay
# [5] = Half life in mouse at 0.5 mg/kg, iv; assay type: ADME, organism-based; conditions: in vivo
# [6] = target: C-X-C chemokine receptor type 5 (Homo sapiens) (UniProt P32302); assay: Antagonist activity at human Gi/G0-coupled CXCR5 assessed as inhibition of CXCL13-induced beta arrestin2 recruitment at 500 nM preincubated for 30 mins followed by CXCL13 stimulation and measured after 90 to 180 mins by pathhunter assay
# Cytochrome P450 2C9 = Cytochrome P450 2C9 (Homo sapiens, UniProt P11712); assay: Inhibition of CYP2C9 in human liver microsomes using diclofenac sodium salt as substrate incubated for 20 mins in presence of NADPH by LC-MS/MS analysis; assay type: ADME
# [7] = target: C-C chemokine receptor type 9 (Homo sapiens) (UniProt P51686); assay: Antagonist activity at human Gi/G0-coupled CCR9 receptor expressed in CHOK1 cells assessed as inhibition of CCL25-induced beta arrestin2 recruitment at 500 nM preincubated for 30 mins followed by CCL25 stimulation and measured after 90 to 180 mins by pathhunter assay; assay type: cell-based; conditions: CHO-K1
# [8] = Terminal half life in cynomolgus monkey at 0.5 mg/kg, iv; assay type: ADME, organism-based, Macaca fascicularis; conditions: in vivo, read-out: beta t1/2 (converted)
# [9] = Clearance in mouse at 0.5 mg/kg, iv; assay type: ADME, organism-based; conditions: in vivo
# CT26 [10] = assay: Antitumor activity against mouse CT26 cells allografted in Balb/c mouse assessed as reduction in tumor volume at 50 mg/kg, po qd for 28 days starting from 3 days post inoculation measured twice weekly; assay type: functional, organism-based
# Cytochrome P450 1A2 = Cytochrome P450 1A2 (Homo sapiens, UniProt P05177); assay: Inhibition of CYP1A2 in human liver microsomes using phenacetin as substrate incubated for 20 mins in presence of NADPH by LC-MS/MS analysis; assay type: ADME
# [11] = Clearance in dog at 0.5 mg/kg, iv; assay type: ADME, organism-based, Canis lupus familiaris; conditions: in vivo
# Panc02 [12] = assay: Antitumor activity against mouse Panc02 cells implanted in po dosed C57BL/6 mouse assessed as inhibition of GFP-positive Treg cell migration in to tumor micro environment administered 30 mins prior to Treg cell population addition followed by daily compound dosing for 5 days and measured on day 6 by flow cytometry analysis; assay type: functional, organism-based
# In short: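 Pan02 pancreatic ductal adenocarcinoma mice. Oral compound at several doses; adoptively transferred GFP+ iTreg counted in the tumor, with spleen, skin and lung also examined.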
# Panc02 [13] = assay: Antitumor activity against mouse Panc02 cells allografted in C57BL/6 mouse assessed as reduction in tumor growth at 50 mg/kg, po qd for 38 days in presence of anti-CTLA-4; assay type: functional, organism-based
# In short: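 Pan02-OVA syngeneic tumor model. Compound given 50 mg/kg PO QD on a therapeutic schedule, alone or combined with anti-CTLA-4 antibody; tumor growth tracked. Groups compared by two-tailed t-test.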
# [14] = target: C-C chemokine receptor type 10 (Homo sapiens) (UniProt P46092); assay: Antagonist activity at human Gi/G0-coupled CCR10 receptor expressed in human U2OS cells assessed as inhibition of CCL27-induced beta arrestin2 recruitment at 500 nM preincubated for 30 mins followed by CCL27 stimulation and measured after 90 to 180 mins by pathhunter assay; assay type: cell-based
# Cytochrome P450 2C19 = Cytochrome P450 2C19 (Homo sapiens, UniProt P33261); assay: Inhibition of CYP2C19 in human liver microsomes using S-mephenytoin as substrate incubated for 20 mins in presence of NADPH by LC-MS/MS analysis; assay type: ADME
# [15] = Half life in dog at 0.5 mg/kg, iv; assay type: ADME, organism-based, Canis lupus familiaris; conditions: in vivo
# [16] = target: Atypical chemokine receptor 3 (Homo sapiens) (UniProt P25106); assay: Antagonist activity at human CXCR7 assessed as inhibition of CXCL12-induced beta arrestin2 recruitment at 500 nM preincubated for 30 mins followed by CXCL12 stimulation and measured after 90 to 180 mins by pathhunter assay
# [17] = Oral bioavailability in rat at 2 mg/kg; assay type: ADME, organism-based; conditions: in vivo
# In short: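 Rat in vivo PK. Oral dose of 2 mg/kg; %F derived.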
# Cytochrome P450 3A4 = Cytochrome P450 3A4 (Homo sapiens, UniProt P08684); assay: Inhibition of CYP3A4 in human liver microsomes using midazolam hydrochloride as substrate incubated for 20 mins in presence of NADPH by LC-MS/MS analysis; assay type: ADME
# [18] = target: C-C chemokine receptor type 5 (Homo sapiens) (UniProt P51681); assay: Antagonist activity at human Gi/G0-coupled CCR5 receptor expressed in CHOK1 cells assessed as inhibition of CCL3-induced beta arrestin2 recruitment at 500 nM preincubated for 30 mins followed by CCL3 stimulation and measured after 90 to 180 mins by pathhunter assay; assay type: cell-based; conditions: CHO-K1
# CT26 [19] = assay: Antitumor activity against mouse CT26 cells allografted in Balb/c mouse assessed as reduction in tumour volume at 50 mg/kg, po qd for 28 days starting from 3 days post inoculation measured twice weekly in presence of checkpoint inhibitor anti-PD-L1; assay type: functional, organism-based
# [20] = target: C-C chemokine receptor type 4 (Homo sapiens) (UniProt P51679); assay: Antagonist activity at human Gi/G0-coupled CCR4 receptor expressed in CHO-K1 cells assessed as inhibition of CCL22-induced beta arrestin2 recruitment at 500 nM preincubated for 30 mins followed by CCL22 stimulation and measured after 90 to 180 mins by pathhunter assay; assay type: cell-based
# [21] = target: C-C chemokine receptor type 1 (Homo sapiens) (UniProt P32246); assay: Antagonist activity at human Gi/G0-coupled CCR1 receptor assessed as inhibition of CCL3-induced beta arrestin2 recruitment at 500 nM preincubated for 30 mins followed by CCL3 stimulation and measured after 90 to 180 mins by pathhunter assay
# [22] = Clearance in cynomolgus monkey at 0.5 mg/kg, iv; assay type: ADME, organism-based, Macaca fascicularis; conditions: in vivo
# [23] = Volume of distribution at steady state in mouse at 0.5 mg/kg, iv; assay type: ADME, organism-based; conditions: in vivo, read-out: Vdss
# [24] = Clearance in rat at 0.5 mg/kg, iv; assay type: ADME, organism-based; conditions: in vivo
# In short: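 Rat in vivo PK. Single IV dose of 0.5 mg/kg; clearance in mL/min/kg.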
# CYP3A4 = CYP3A4 (Homo sapiens, UniProt P08684); assay: Ratio of IC50 for time-dependent inhibition of CYP3A4 in human liver microsomes using midazolam hydrochloride as substrate in presence of NADPH to IC50 for time-dependent inhibition of CYP3A4 in human liver microsomes using midazolam hydrochloride as substrate absence of NADPH; conditions: probe midazolam hydrochloride, read-out: Ratio IC50
# Sequence of CYP3A4 (P08684 whole entry): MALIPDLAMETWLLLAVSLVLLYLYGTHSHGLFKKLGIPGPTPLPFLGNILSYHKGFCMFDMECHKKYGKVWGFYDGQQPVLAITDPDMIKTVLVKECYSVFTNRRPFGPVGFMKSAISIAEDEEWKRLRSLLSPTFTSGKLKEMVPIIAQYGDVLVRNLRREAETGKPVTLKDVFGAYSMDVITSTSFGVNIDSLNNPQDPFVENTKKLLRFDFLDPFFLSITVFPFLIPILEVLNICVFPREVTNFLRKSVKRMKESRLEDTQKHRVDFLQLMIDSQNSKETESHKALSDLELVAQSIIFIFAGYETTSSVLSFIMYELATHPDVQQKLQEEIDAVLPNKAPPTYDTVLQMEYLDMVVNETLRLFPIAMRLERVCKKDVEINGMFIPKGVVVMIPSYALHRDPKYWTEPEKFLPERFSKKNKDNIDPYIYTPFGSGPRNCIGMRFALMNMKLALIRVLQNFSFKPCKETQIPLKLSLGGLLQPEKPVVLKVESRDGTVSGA
# Sequence of C-C chemokine receptor type 2 (Homo sapiens) (P41597 whole entry, looked up): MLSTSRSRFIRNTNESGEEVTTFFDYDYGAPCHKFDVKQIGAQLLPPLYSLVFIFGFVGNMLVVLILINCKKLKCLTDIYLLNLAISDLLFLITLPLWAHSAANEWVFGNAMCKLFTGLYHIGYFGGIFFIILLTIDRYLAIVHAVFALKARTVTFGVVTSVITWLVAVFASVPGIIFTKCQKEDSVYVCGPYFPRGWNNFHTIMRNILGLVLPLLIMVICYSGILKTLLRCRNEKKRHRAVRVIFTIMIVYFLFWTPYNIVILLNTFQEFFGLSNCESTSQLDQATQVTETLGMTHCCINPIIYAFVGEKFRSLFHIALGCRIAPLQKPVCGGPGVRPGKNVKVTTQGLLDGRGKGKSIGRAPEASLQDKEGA
# Sequence of C-C chemokine receptor type 1 (Homo sapiens) (P32246 whole entry): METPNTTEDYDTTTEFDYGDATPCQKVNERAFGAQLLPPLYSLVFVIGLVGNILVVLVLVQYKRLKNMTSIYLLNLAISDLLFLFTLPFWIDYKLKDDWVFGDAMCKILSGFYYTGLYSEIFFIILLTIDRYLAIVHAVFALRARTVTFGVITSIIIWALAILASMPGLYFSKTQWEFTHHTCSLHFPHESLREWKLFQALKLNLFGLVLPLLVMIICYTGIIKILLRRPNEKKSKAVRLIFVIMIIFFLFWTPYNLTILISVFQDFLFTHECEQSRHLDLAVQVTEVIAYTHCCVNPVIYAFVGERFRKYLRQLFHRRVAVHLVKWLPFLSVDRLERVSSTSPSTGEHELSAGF
# Sequence of C-C chemokine receptor type 5 (Homo sapiens) (P51681 whole entry, looked up): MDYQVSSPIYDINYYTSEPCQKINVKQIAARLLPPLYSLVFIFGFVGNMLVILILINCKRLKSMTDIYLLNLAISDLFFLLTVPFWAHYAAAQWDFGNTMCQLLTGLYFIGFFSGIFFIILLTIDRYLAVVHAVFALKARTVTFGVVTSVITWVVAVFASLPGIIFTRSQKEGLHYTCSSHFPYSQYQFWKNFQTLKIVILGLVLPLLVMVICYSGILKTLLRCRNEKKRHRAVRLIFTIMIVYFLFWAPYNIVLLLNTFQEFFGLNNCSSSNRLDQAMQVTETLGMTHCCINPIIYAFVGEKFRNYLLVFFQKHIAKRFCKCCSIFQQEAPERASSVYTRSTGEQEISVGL
# Sequence of C-C chemokine receptor type 4 (Homo sapiens) (P51679 whole entry): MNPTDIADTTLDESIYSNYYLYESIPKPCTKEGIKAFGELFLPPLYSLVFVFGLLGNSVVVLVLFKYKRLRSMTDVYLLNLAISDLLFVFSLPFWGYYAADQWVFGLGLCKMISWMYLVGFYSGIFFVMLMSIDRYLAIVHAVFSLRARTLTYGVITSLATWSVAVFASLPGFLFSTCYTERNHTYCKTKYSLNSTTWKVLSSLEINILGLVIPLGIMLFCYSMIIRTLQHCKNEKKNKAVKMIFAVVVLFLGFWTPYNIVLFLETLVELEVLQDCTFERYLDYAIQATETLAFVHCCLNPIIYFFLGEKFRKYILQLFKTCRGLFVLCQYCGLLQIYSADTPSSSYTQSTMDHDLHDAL
# Sequence of Cytochrome P450 2C9 (P11712 whole entry): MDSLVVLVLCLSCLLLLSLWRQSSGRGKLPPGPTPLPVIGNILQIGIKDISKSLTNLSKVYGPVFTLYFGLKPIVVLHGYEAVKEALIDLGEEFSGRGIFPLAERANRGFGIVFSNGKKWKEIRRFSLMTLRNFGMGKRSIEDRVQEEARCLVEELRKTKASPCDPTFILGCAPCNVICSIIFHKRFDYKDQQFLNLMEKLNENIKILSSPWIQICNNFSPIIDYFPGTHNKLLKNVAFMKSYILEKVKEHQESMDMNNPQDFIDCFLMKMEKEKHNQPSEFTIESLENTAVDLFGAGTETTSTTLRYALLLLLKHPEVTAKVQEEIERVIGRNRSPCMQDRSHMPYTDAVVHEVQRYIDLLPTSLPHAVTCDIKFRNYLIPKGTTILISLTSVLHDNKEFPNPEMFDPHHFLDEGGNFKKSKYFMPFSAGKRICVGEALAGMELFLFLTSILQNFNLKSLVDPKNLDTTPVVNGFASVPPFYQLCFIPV
# Sequence of Atypical chemokine receptor 3 (Homo sapiens) (P25106 whole entry): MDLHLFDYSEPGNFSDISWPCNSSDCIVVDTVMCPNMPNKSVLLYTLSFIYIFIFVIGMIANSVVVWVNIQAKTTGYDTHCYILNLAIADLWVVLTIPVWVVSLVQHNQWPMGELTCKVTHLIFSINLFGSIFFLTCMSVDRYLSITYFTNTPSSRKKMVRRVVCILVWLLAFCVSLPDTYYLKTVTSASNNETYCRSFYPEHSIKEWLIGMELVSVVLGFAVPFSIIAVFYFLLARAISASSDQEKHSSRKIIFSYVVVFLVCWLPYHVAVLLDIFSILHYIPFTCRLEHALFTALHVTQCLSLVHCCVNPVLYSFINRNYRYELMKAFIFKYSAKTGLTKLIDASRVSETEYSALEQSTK
# Sequence of C-X-C chemokine receptor type 5 (Homo sapiens) (P32302 whole entry): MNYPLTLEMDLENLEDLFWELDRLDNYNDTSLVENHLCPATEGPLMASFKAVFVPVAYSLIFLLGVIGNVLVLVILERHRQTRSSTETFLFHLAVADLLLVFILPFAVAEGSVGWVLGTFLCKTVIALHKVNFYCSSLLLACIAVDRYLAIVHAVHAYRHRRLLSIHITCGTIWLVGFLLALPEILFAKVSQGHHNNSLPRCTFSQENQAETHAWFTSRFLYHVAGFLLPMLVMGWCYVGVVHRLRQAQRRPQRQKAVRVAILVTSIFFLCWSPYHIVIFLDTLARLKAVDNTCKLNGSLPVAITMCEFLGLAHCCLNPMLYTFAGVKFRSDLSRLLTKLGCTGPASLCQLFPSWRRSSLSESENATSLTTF
# Sequence of Cytochrome P450 2C19 (P33261 whole entry): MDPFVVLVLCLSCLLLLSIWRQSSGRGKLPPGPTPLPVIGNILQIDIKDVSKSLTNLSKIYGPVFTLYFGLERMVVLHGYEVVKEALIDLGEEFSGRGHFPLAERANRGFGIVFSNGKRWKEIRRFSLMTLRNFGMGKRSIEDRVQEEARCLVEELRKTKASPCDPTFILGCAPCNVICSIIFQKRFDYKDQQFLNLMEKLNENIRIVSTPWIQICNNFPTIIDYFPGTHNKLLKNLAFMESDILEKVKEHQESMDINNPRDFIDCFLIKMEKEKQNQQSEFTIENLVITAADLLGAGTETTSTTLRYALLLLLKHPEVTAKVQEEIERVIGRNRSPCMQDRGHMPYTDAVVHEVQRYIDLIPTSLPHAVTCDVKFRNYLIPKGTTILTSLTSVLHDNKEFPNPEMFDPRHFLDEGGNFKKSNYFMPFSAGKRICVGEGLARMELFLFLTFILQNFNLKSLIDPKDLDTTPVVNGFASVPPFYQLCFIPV
# Sequence of C-C chemokine receptor type 9 (Homo sapiens) (P51686 whole entry): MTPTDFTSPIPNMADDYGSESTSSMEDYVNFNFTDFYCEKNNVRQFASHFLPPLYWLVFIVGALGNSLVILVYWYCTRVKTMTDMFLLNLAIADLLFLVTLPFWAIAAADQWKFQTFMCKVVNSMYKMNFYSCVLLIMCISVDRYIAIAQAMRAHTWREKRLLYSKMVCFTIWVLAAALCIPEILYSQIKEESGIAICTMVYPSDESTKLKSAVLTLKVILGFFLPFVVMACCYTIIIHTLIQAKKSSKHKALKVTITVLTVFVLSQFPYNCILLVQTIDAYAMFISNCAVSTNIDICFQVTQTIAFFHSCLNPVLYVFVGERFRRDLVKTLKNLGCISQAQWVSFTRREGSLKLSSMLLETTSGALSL
# Sequence of C-C chemokine receptor type 10 (Homo sapiens) (P46092 whole entry): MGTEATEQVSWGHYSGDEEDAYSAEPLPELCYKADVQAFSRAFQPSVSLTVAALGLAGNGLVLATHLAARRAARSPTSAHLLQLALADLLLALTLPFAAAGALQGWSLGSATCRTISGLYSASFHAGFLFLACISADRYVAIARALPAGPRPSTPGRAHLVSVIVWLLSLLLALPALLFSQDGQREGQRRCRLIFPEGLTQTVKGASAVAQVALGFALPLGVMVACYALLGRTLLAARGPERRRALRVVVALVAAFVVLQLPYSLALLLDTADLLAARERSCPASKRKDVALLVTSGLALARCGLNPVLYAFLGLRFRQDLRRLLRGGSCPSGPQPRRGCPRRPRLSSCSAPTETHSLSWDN
# Sequence of Cytochrome P450 1A2 (P05177 whole entry): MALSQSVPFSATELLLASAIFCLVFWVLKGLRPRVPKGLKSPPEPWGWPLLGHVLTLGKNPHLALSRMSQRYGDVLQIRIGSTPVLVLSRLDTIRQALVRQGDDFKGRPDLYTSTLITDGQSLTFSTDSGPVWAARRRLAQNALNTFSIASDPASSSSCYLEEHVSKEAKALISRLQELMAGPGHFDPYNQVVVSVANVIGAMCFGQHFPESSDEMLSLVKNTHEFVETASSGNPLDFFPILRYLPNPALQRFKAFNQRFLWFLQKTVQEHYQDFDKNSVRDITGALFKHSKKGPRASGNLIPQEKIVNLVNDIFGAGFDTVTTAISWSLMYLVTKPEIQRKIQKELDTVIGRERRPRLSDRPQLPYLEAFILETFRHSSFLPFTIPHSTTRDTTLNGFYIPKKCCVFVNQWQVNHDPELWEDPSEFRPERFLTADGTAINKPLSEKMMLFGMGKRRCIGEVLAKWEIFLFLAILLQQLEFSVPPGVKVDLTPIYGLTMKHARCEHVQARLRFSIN
smiles,measurement,setting,value
C[C@H](c1ccc(Cl)cc1Cl)n1nc(C#N)c2ncc(N3CC([C@H]4CCCN(CCO)C4)C3)nc21,AUC(0-t),[1],751 ng·h/mL
same,Activity,Cytochrome P450,Not Active
same,Activity,[2],inactive
same,bioavailability,[3],41%
same,Activity,[4],inactive
same,half-life,[5],6.9 h
same,Activity,[6],inactive
same,IC50,Cytochrome P450 2C9,> 40 µM
same,Activity,[7],inactive
same,half-life,[8],10.7 h
same,clearance,[9],10.2 mL/min/kg
same,Activity,CT26 [10],Active
same,IC50,Cytochrome P450 1A2,> 40 µM
same,clearance,[11],7.3 mL/min/kg
same,Activity,Panc02 [12],Dose-dependent effect
same,Activity,Panc02 [13],Active
same,Activity,[14],inactive
same,IC50,Cytochrome P450 2C19,> 40 µM
same,half-life,[15],12.7 h
same,Activity,[16],inactive
same,bioavailability,[17],49%
same,IC50,Cytochrome P450 3A4,> 40 µM
same,Activity,[18],inactive
same,Activity,CT26 [19],Active
same,Activity,[20],Active
same,Activity,[21],inactive
same,clearance,[22],3.7 mL/min/kg
same,Vd,[23],5.2 L/kg
same,clearance,[24],47.6 mL/min/kg
same,IC50 shift,CYP3A4,1.2
